Source: ChEMBL document CHEMBL1781892, “Microwave assisted synthesis and structure-activity relationship of 4-hydroxy-N'-[1-phenylethylidene]-2H/2-methyl-1,2-benzothiazine-3-carbohydrazide 1,1-dioxides as anti-microbial agents” (2011)

Tests used:
[1] = system: Aspergillus niger; test: Antifungal activity against Aspergillus niger using 1 x 10^5 spore/100 uL after 72 hrs by microdilution method; assay type: functional
[2] = system: Aspergillus flavus; test: Antifungal activity against Aspergillus flavus using 1 x 10^5 spore/100 uL after 72 hrs by microdilution method; assay type: functional
[3] = system: Aspergillus fumigatus; test: Antifungal activity against Aspergillus fumigatus using 1 x 10^5 spore/100 uL after 72 hrs by microdilution method; assay type: functional
[4] = system: Trichoderma viride; test: Antifungal activity against Trichoderma viride using 1 x 10^5 spore/100 uL after 72 hrs by microdilution method; assay type: functional
[5] = Antifungal activity against Trichoderma reesei using 1 x 10^5 spore/100 uL after 72 hrs by microdilution method; assay type: functional
Method in brief: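 Spores washed from malt agar cultures with sterile 0.85% saline plus 0.1% Tween 80, adjusted to about 1.0×10^5 per 100 µl well. Compounds from a 1 mg/ml DMSO stock were serially diluted in malt broth with inoculum in 96-well plates and incubated 72 h at 28 °C. MIC is the lowest concentration with no visible growth under a binocular microscope. DMSO served as negative control.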

[6] = system: Curvularia australiensis; test: Antifungal activity against Drechslera australiensis using 1 x 10^5 spore/100 uL after 72 hrs by microdilution method; assay type: functional
[7] = system: Aspergillus niger; test: Antifungal activity against Aspergillus niger using 1 x 10^5 spore/100 uL assessed as 99.5% fungal killing of original inoculum after 72 hrs by microdilution method; assay type: functional
[8] = system: Aspergillus flavus; test: Antifungal activity against Aspergillus flavus using 1 x 10^5 spore/100 uL assessed as 99.5% fungal killing of original inoculum after 72 hrs by microdilution method; assay type: functional
[9] = system: Aspergillus fumigatus; test: Antifungal activity against Aspergillus fumigatus using 1 x 10^5 spore/100 uL assessed as 99.5% fungal killing of original inoculum after 72 hrs by microdilution method; assay type: functional
[10] = system: Trichoderma viride; test: Antifungal activity against Trichoderma viride using 1 x 10^5 spore/100 uL assessed as 99.5% fungal killing of original inoculum after 72 hrs by microdilution method; assay type: functional
[11] = Antifungal activity against Trichoderma reesei using 1 x 10^5 spore/100 uL assessed as 99.5% fungal killing of original inoculum after 72 hrs by microdilution method; assay type: functional
[12] = system: Curvularia australiensis; test: Antifungal activity against Drechslera australiensis using 1 x 10^5 spore/100 uL assessed as 99.5% fungal killing of original inoculum after 72 hrs by microdilution method; assay type: functional
[13] = system: Bacillus cereus; test: Antibacterial activity against Bacillus cereus using 1 x 10^4 CFU/ml inoculum after 24 hrs by microdilution method; assay type: functional
[14] = system: Bacillus subtilis; test: Antibacterial activity against Bacillus subtilis using 1 x 10^4 CFU/ml inoculum after 24 hrs by microdilution method; assay type: functional
[15] = system: Bacillus thuringiensis; test: Antibacterial activity against Bacillus thuringiensis using 1 x 10^4 CFU/ml inoculum after 24 hrs by microdilution method; assay type: functional
[16] = system: Staphylococcus aureus; test: Antibacterial activity against Staphylococcus aureus using 1 x 10^4 CFU/ml inoculum after 24 hrs by microdilution method; assay type: functional
[17] = system: Escherichia coli; test: Antibacterial activity against Escherichia coli using 1 x 10^4 CFU/ml inoculum after 24 hrs by microdilution method; assay type: functional
[18] = system: Pseudomonas aeruginosa; test: Antibacterial activity against Pseudomonas aeruginosa using 1 x 10^4 CFU/ml inoculum after 24 hrs by microdilution method; assay type: functional
[19] = system: Salmonella typhi; test: Antibacterial activity against Salmonella typhi using 1 x 10^4 CFU/ml inoculum after 24 hrs by microdilution method; assay type: functional, Salmonella enterica subsp. enterica serovar Typhi

Question: For `C/C(=N\NC(=O)C1=C(O)c2ccccc2S(=O)(=O)N1C)c1ccc(F)cc1F`, which MIC [1] is on record?
Answer: 76.5 ×10⁻² umol

Question: And the MIC [2]?
Answer: 76.3 ×10⁻² umol

Question: And the MIC [3]?
Answer: 69.6 ×10⁻² umol

Question: And the MIC [4]?
Answer: 72.1 ×10⁻² umol

Question: What about the MIC [5] of the same compound?
Answer: 68.4 ×10⁻² µmol

Question: What about the MIC [6] of the same compound?
Answer: 72.1 ×10⁻² umol

Question: What about the MFC [7] of the same compound?
Answer: 143.6 ×10⁻² umol

Question: What about the MFC [8] of the same compound?
Answer: 149.4 ×10⁻² umol

Question: And the MFC [9]?
Answer: 140.1 ×10⁻² umol

Question: What about the MFC [10] of the same compound?
Answer: 143 ×10⁻² umol

Question: What about the MFC [11] of the same compound?
Answer: 130 ×10⁻² µmol

Question: And the MFC [12]?
Answer: 144.2 ×10⁻² umol

Question: What about the MIC [13] of the same compound?
Answer: 7.5 ×10⁻² umol

Question: And the MIC [14]?
Answer: 7.8 ×10⁻² umol

Question: And the MIC [15]?
Answer: 8 ×10⁻² umol

Question: What about the MIC [16] of the same compound?
Answer: 27.6 ×10⁻² umol

Question: What about the MIC [17] of the same compound?
Answer: 28.9 ×10⁻² umol

Question: And the MIC [18]?
Answer: 30.5 ×10⁻² umol

Question: What about the MIC [19] of the same compound?
Answer: 33.1 ×10⁻² umol

Question: With `C/C(=N\NC(=O)C1=C(O)c2ccccc2S(=O)(=O)N1C)c1cccc(O)c1` as the compound, how does the MIC [1] read?
Answer: >100 ×10⁻² umol

Question: And the MIC [2]?
Answer: >100 ×10⁻² umol

Question: And the MIC [3]?
Answer: >100 ×10⁻² umol

Question: And the MIC [4]?
Answer: >100 ×10⁻² umol

Question: And the MIC [5]?
Answer: > 100 ×10⁻² µmol

Question: And the MIC [6]?
Answer: >100 ×10⁻² umol

Question: What about the MFC [7] of the same compound?
Answer: >200 ×10⁻² umol

Question: And the MFC [8]?
Answer: >200 ×10⁻² umol

Question: And the MFC [9]?
Answer: >200 ×10⁻² umol

Question: What about the MFC [10] of the same compound?
Answer: >200 ×10⁻² umol

Question: And the MFC [11]?
Answer: > 200 ×10⁻² µmol

Question: And the MFC [12]?
Answer: >200 ×10⁻² umol

Question: And the MIC [13]?
Answer: 4.2 ×10⁻² umol

Question: What about the MIC [14] of the same compound?
Answer: 4.5 ×10⁻² umol

Question: And the MIC [15]?
Answer: 4.3 ×10⁻² umol

Question: And the MIC [16]?
Answer: 18.2 ×10⁻² umol

Question: And the MIC [17]?
Answer: 19.3 ×10⁻² umol

Question: And the MIC [18]?
Answer: 21 ×10⁻² umol

Question: What about the MIC [19] of the same compound?
Answer: 23.1 ×10⁻² umol

Question: With `COc1cccc(/C(C)=N/NC(=O)C2=C(O)c3ccccc3S(=O)(=O)N2C)c1` as the compound, how does the MIC [1] read?
Answer: 90.1 ×10⁻² umol

Question: What about the MIC [2] of the same compound?
Answer: 92.6 ×10⁻² umol

Question: And the MIC [3]?
Answer: 85.7 ×10⁻² umol

Question: And the MIC [4]?
Answer: 80.5 ×10⁻² umol

Question: What about the MIC [5] of the same compound?
Answer: 79.6 ×10⁻² µmol

Question: What about the MIC [6] of the same compound?
Answer: 81.7 ×10⁻² umol

Question: And the MFC [7]?
Answer: 190 ×10⁻² umol

Question: And the MFC [8]?
Answer: 188.9 ×10⁻² umol

Question: What about the MFC [9] of the same compound?
Answer: 168.2 ×10⁻² umol

Question: What about the MFC [10] of the same compound?
Answer: 160.4 ×10⁻² umol

Question: What about the MFC [11] of the same compound?
Answer: 159 ×10⁻² µmol

Question: What about the MFC [12] of the same compound?
Answer: 154.8 ×10⁻² umol

Question: And the MIC [13]?
Answer: 7 ×10⁻² umol

Question: And the MIC [14]?
Answer: 7.7 ×10⁻² umol

Question: And the MIC [15]?
Answer: 7.8 ×10⁻² umol

Question: And the MIC [16]?
Answer: 24.1 ×10⁻² umol

Question: What about the MIC [17] of the same compound?
Answer: 25.6 ×10⁻² umol

Question: And the MIC [18]?
Answer: 26.8 ×10⁻² umol

Question: And the MIC [19]?
Answer: 29.4 ×10⁻² umol

Question: For `C/C(=N\NC(=O)C1=C(O)c2ccccc2S(=O)(=O)N1)c1ccc(N)cc1`, which MIC [1] is on record?
Answer: 83.8 ×10⁻² umol

Question: And the MIC [2]?
Answer: 82.9 ×10⁻² umol

Question: What about the MIC [3] of the same compound?
Answer: 74 ×10⁻² umol

Question: What about the MIC [4] of the same compound?
Answer: 71.3 ×10⁻² umol

Question: What about the MIC [5] of the same compound?
Answer: 70.3 ×10⁻² µmol

Question: And the MIC [6]?
Answer: 70 ×10⁻² umol

Question: And the MFC [7]?
Answer: 177.5 ×10⁻² umol

Question: And the MFC [8]?
Answer: 175.9 ×10⁻² umol

Question: And the MFC [9]?
Answer: 150.1 ×10⁻² umol

Question: And the MFC [10]?
Answer: 142.8 ×10⁻² umol

Question: What about the MFC [11] of the same compound?
Answer: 138 ×10⁻² µmol

Question: And the MFC [12]?
Answer: 129.5 ×10⁻² umol

Question: What about the MIC [13] of the same compound?
Answer: 6.2 ×10⁻² umol

Question: And the MIC [14]?
Answer: 6 ×10⁻² umol

Question: And the MIC [15]?
Answer: 6.1 ×10⁻² umol

Question: What about the MIC [16] of the same compound?
Answer: 20.5 ×10⁻² umol

Question: And the MIC [17]?
Answer: 22.9 ×10⁻² umol

Question: And the MIC [18]?
Answer: 24.5 ×10⁻² umol

Question: And the MIC [19]?
Answer: 27.7 ×10⁻² umol

Question: For `COc1ccc(/C(C)=N/NC(=O)C2=C(O)c3ccccc3S(=O)(=O)N2)cc1`, which MIC [1] is on record?
Answer: 87.3 ×10⁻² umol

Question: And the MIC [2]?
Answer: 86.2 ×10⁻² umol

Question: What about the MIC [3] of the same compound?
Answer: 77.7 ×10⁻² umol

Question: And the MIC [4]?
Answer: 80.5 ×10⁻² umol

Question: And the MIC [5]?
Answer: 79.9 ×10⁻² µmol

Question: And the MIC [6]?
Answer: 81.1 ×10⁻² umol

Question: And the MFC [7]?
Answer: 179.5 ×10⁻² umol

Question: And the MFC [8]?
Answer: 169.3 ×10⁻² umol

Question: And the MFC [9]?
Answer: 153.6 ×10⁻² umol

Question: And the MFC [10]?
Answer: 158.8 ×10⁻² umol

Question: What about the MFC [11] of the same compound?
Answer: 160 ×10⁻² µmol

Question: What about the MFC [12] of the same compound?
Answer: 159.6 ×10⁻² umol

Question: What about the MIC [13] of the same compound?
Answer: 7.8 ×10⁻² umol

Question: What about the MIC [14] of the same compound?
Answer: 7.5 ×10⁻² umol

Question: And the MIC [15]?
Answer: 7.8 ×10⁻² umol

Question: And the MIC [16]?
Answer: 26.7 ×10⁻² umol

Question: What about the MIC [17] of the same compound?
Answer: 27.8 ×10⁻² umol

Question: And the MIC [18]?
Answer: 29.3 ×10⁻² umol

Question: What about the MIC [19] of the same compound?
Answer: 32.7 ×10⁻² umol

Question: With `C/C(=N\NC(=O)C1=C(O)c2ccccc2S(=O)(=O)N1C)c1ccc(I)cc1` as the compound, how does the MIC [1] read?
Answer: 91.4 ×10⁻² umol

Question: What about the MIC [2] of the same compound?
Answer: 89.8 ×10⁻² umol

Question: What about the MIC [3] of the same compound?
Answer: 81.9 ×10⁻² umol

Question: What about the MIC [4] of the same compound?
Answer: 71.1 ×10⁻² umol

Question: What about the MIC [5] of the same compound?
Answer: 70.1 ×10⁻² µmol

Question: And the MIC [6]?
Answer: 74 ×10⁻² umol

Question: What about the MFC [7] of the same compound?
Answer: 198.4 ×10⁻² umol

Question: And the MFC [8]?
Answer: 190.7 ×10⁻² umol

Question: What about the MFC [9] of the same compound?
Answer: 159.8 ×10⁻² umol

Question: What about the MFC [10] of the same compound?
Answer: 139.2 ×10⁻² umol

Question: And the MFC [11]?
Answer: 123 ×10⁻² µmol

Question: And the MFC [12]?
Answer: 150.6 ×10⁻² umol

Question: And the MIC [13]?
Answer: 9 ×10⁻² umol

Question: And the MIC [14]?
Answer: 9.3 ×10⁻² umol

Question: And the MIC [15]?
Answer: 9.2 ×10⁻² umol

Question: And the MIC [16]?
Answer: 28 ×10⁻² umol

Question: And the MIC [17]?
Answer: 29.3 ×10⁻² umol

Question: What about the MIC [18] of the same compound?
Answer: 30.5 ×10⁻² umol

Question: And the MIC [19]?
Answer: 33.2 ×10⁻² umol
